Screening data from PubChem.
This is a sample that favours compounds with a hit; in the whole collection about 1.6% have one here.
TCR-CD3 inh – blocks the human TCR-CD3 interaction; AID 651800; actives 0.37% (n = 360,000); inhibition, % at 9.4 µM; TAMRA-labeled TCR probe fluorescence, biochemical;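 also: recombinant mutant TCR 2C K166C tagged with TAMRA read by polarization; 0% = receptor in buffer alone and 100% = receptor with positive control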
PABP polyA inh – PABP-poly(A) binding inhibition | P11940 | PABP-poly(A) RNA binding, fluorescence polarization | calls only at 35 µM | actives 1% (n = 290,000); call rule not given here;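 also: calls also rest on retests at 20 µM and on dose response follow-up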
Target sequence (P11940 whole entry, looked up): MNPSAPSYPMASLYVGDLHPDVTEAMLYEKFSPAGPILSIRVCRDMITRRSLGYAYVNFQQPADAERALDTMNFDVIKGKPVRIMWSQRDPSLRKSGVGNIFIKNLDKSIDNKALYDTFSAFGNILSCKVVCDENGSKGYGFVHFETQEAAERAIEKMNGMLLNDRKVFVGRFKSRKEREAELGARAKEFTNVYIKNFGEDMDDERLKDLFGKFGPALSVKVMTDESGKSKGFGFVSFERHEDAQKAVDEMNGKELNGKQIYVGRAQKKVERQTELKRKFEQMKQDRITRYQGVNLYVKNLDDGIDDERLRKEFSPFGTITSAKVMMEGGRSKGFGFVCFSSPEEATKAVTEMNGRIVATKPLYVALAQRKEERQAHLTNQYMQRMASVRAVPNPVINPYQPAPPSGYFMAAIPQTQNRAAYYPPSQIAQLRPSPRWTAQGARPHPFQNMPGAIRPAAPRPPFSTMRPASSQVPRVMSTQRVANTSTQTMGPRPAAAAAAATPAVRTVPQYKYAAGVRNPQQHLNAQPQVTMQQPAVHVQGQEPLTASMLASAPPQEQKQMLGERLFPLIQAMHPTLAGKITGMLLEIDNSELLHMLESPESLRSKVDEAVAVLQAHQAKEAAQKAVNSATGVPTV
RBBP9 inhibitor – inhibitors of human serine hydrolase RBBP9; recombinant RBBP9, FP-Rh probe fluorescence polarization; inhibition, % at 7.94 µM; actives 0.2% (n = 220,000); O75884; AID 1515;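 active = inhibition above the campaign mean of all tested compounds plus 3 SD, cut at about 14% in these data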;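 also: plate controls were DMSO wells with RBBP9 for no effect and wells lacking RBBP9 protein for full effect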
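system = RBBP9 protein | input = RBBP9 at 2.5 µM in dispensed solution, before mixing | measured by = fluorescence polarization (mP), excitation 525 nm, emission 598 nm | incubation = enzyme-compound preincubation 30 min, then probe labeling 45 min, 25 °C | buffer or medium = Tris-NaCl-Pluronic buffer, pH 8.0 | compound = single dose 7.94 µM | also added = FP-Rh probe, 375 nM dispensing solution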
eIF4H inh – inhibitors of RNA binding by human eIF4H; inhibition, % at 35 µM; Q15056; AID 2012; eIF4H fluorescence polarization binding assay; actives 0.94% (n = 290,000); call rule not given here;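 also: calls also rest on retests at 20 µM and on dose response follow-up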
PABP1 MLLE inh – blocks PAM2 peptide binding to the PABP1 MLLE domain; GST-MLLE / FITC-PAM2 fluorescence polarization; AID 588489; inhibition, % at 20 µM; P11940; actives 0.36% (n = 360,000); in the data active = inhibition above about 35%, passing the limit was not always enough;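 also: plate controls were DMSO wells with GST-MLLE for no effect and wells lacking GST-MLLE protein for full effect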
BSA probe FL – counter-screen for TCR-CD3 interaction inhibitors: BSA probe. shares compounds with TCR-CD3 inh. TAMRA-labeled BSA probe fluorescence counterscreen. inhibition, % at 9.4 µM. actives 10% (n = 1,200). AID 652035; in the data active = inhibition above about 23%;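 also: 0% = buffer low control and 100% = reference high control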
TCR-CD3 conf – TCR-CD3 interaction inhibition, confirmation. shares compounds with TCR-CD3 inh. TAMRA-labeled TCR probe fluorescence binding assay. inhibition, % at 9.4 µM. actives 48% (n = 1,200)
* hit, by the source's call; i = inactive; ? = inconclusive; / = no result given; + = active, no number. Rule as the data show it, unless noted: active = inhibition above about 19%; inactive = the rest.

SMILES	TCR-CD3 inh	PABP polyA inh	RBBP9 inhibitor	eIF4H inh	PABP1 MLLE inh	BSA probe FL	TCR-CD3 conf
CCCN(CCC)Cc1cc(=O)oc2ccccc12	-6	/	/	/	/	/	/
COc1cc(Br)cc2cc(C(=O)N3CCN(C(=O)c4ccco4)CC3)c(=O)oc12	20*	i	-3	-2	0	3	19*
O=C(NNc1ccc([N+](=O)[O-])cc1[N+](=O)[O-])c1ccco1	/	i	/	-8	-105	/	/
O=C(CCC(=O)Nc1cccc(Cl)c1)N/N=C/c1cc([N+](=O)[O-])ccc1O	28*	i	-3	19	7	-2	41*
Cc1cc2cc(CNC(=O)c3ccc(S(=O)(=O)N4CCCC4)cc3)ccc2n1C	70*	i	-2	27	29	3	0
Cc1ccc(Cn2ccsc2=NC(=O)COC(=O)c2ccc(NC(=O)CC#N)cc2)cc1	27*	/	/	/	-19	8	6
COCCNC(=O)CSCc1nc(-c2ccc(SC)cc2)oc1C	33*	i	7	2	20	8	3
COC(=O)c1cc2c(c3c4cc(C)ccc4n(S(=O)(=O)c4ccc(OC)cc4)c13)C(=O)N(C)C2	-7	/	/	/	/	/	/
C/C(=N\NC(=O)COc1ccccc1-c1ccccc1)c1ccc(O)cc1O	19*	i	-2	-8	-6	-12	29*
COc1cc(NS(=O)(=O)c2ccc(NC(C)=O)cc2)nc(OC)n1	2	i	-6	14	6	/	/
O=C(N/N=C/c1cn(-c2ccccc2)nc1-c1cc2ccccc2o1)c1c[nH]c2ccccc12	25*	i	-47	-12	-4	11	16
Nc1ccc2c3c(cccc13)C(=O)N(c1ccccc1)C2=O	28*	i	-3	?	i	43*	34*
CCCn1c(=N)n(CCOc2ccc(OC)cc2)c2ccccc21	1	i	-8	5	2	/	/
COc1cc(/C=N/NC(=O)COc2cccc(F)c2)ccc1OS(=O)(=O)c1ccc(C)cc1	6	i	-39	-11	22	/	/
NC(=O)c1sc(=S)n2c1[nH]c(=O)c1sccc12	-2	i	-6	4	12	/	/
O=c1cc(-c2ccc(O)cc2)oc2cc(O)c(C3OC(CO)C(O)C(O)C3O)c(O)c12 (stereo not given)	28*	+	-7	67*	10	-5	20*
O=C(CNC(=O)c1ccc(Br)o1)NNC(=O)c1ccccc1O	35*	/	/	/	8	-15	32*
Cc1c(C)c2cc(Cl)c(O)c(CN(C)C)c2oc1=O	-9	i	4	15	-10	/	/
C=CCNC(=S)NNC(=O)c1cccn(Cc2ccc(Cl)cc2)c1=O	36*	i	-5	11	-61	-7	18
CN(c1cccnc1)c1ccc(NC(=O)CCc2c[nH]c3ccccc23)cc1Br	-6	/	/	/	/	/	/
COC(=O)[C@]12C[C@H](CC(=O)NCc3cccc(C(F)(F)F)c3)C(=O)N(CCC3=CCCCC3)C1=C[C@H](C(C)(C)C)O[C@@H]2C	4	/	/	/	/	/	/
CCOC(=O)CNC(=O)c1ccc(C)cc1	-4	i	-3	-8	0	/	/
Cc1cccc(OCC(=O)NCC(=O)N/N=C/c2cc(Br)cc(Br)c2O)c1	51*	i	/	12	-6	-18	41*
COc1ccc(C2CC(=O)C(c3ccccc3)=CN2Cc2ccccc2)cc1 (stereo not given)	-5	/	/	/	/	/	/
O=C(CNC(=O)c1ccc(Br)o1)NNC(=O)c1cccc(Cl)c1	3	/	/	/	-10	/	/
Cc1noc(C)c1NC(=O)N(C)C[C@@H]1OCc2cn(nn2)CCCC(=O)N([C@@H](C)CO)C[C@H]1C	-1	/	/	/	/	/	/
Cc1ccc(-c2nnn(CCC(=O)N3CCCCC3C)n2)cc1 (stereo not given)	6	i	-1	-8	1	/	/
CCCCC1OC2(C)OC(=N)C1(C#N)C(C#N)(C#N)C2c1ccccc1 (stereo not given)	20*	i	3	?	17	4	6
O=C(CN1C(=O)NC2(CCOc3ccccc32)C1=O)c1ccc(F)cc1 (stereo not given)	19*	/	/	/	-7	0	2
